In ChEMBL document CHEMBL1139439, “Folate-synthesizing enzyme system as target for development of inhibitors and inhibitor combinations against Candida albicans-synthesis and biological activity of new 2,4-diaminopyrimidines and 4'-substituted 4-aminodiphenyl sulfones” (J Med Chem, 2004):
Blank lines part the entries; values can stand above or below the compound they belong to.

Assays:
[1] = biological target: T1, Dihydropteroate synthetase, putative (Plasmodium berghei str. ANKA, UniProt A0A113T0T6); test: (§1) Inhibitory activity against dihydropteroic acid synthase (SYN) from Plasmodium berghei; conditions: read-out: I50
T1 sequence (A0A113T0T6 whole entry): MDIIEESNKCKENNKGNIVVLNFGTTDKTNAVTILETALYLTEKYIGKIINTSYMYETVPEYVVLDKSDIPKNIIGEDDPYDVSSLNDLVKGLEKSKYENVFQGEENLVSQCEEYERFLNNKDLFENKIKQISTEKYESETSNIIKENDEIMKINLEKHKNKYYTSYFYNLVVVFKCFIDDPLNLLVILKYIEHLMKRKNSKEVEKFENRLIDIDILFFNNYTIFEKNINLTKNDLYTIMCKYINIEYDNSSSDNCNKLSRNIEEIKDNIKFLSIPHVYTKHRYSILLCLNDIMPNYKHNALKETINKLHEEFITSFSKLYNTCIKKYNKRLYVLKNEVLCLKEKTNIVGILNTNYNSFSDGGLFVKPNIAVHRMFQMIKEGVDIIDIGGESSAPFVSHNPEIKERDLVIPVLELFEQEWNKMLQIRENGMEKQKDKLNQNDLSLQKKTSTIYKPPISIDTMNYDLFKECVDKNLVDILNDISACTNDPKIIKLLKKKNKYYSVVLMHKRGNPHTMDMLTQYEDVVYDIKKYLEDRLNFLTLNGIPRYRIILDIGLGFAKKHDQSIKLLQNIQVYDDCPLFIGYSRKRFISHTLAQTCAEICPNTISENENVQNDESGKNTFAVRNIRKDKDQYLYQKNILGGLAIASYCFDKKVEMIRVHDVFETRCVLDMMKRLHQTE

[2] = Inhibitory activity against dihydropteroic acid synthase (SYN) from Mycobacterium lufu (DDS resistant); conditions: read-out: I50
[3] = Inhibitory activity against dihydropteroic acid synthase (SYN) from Mycobacterium lufu (DDS sensitive); conditions: read-out: I50
[4] = Inhibitory activity against dihydropteroic acid synthase (SYN) from Escherichia coli; conditions: read-out: I50
Dihydrofolate reductase [5] = biological target: T2, Dihydrofolate reductase (Candida albicans, UniProt P22906); test: Inhibitory activity against cell free dihydrofolate reductase (DHFR) from Candida albicans; conditions: for IC50: read-out: I50
T2 sequence (P22906 whole entry): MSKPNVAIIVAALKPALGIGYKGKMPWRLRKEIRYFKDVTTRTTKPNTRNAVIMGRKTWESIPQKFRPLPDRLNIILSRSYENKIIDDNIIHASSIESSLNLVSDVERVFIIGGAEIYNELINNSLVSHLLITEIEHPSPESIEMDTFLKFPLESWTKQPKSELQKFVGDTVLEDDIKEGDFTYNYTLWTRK

Dihydrofolate reductase [6] = biological target: T3, Dihydrofolate reductase (Rattus norvegicus, UniProt Q920D2); test: Inhibitory activity against cell free dihydrofolate reductase (DHFR) from rat; conditions: for IC50: read-out: I50
T3 sequence (Q920D2 whole entry): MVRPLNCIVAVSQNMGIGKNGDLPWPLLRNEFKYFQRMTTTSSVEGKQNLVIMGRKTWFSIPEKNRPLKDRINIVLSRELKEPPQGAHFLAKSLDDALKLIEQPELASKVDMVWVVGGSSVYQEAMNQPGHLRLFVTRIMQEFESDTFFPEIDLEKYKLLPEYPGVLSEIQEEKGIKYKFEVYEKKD

[7] = Inhibitory activity against dihydropteroic acid synthase (SYN) from candida albicans; conditions: read-out: I50
Method in brief: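 Partially purified SYN extract was prepared from C. albicans ATCC 11651 and incubated with sulfones at pH 8.4. Periodic samples were quenched with trichloroacetic acid, and folate formed was quantified by bioassay with folate-requiring Streptococcus faecium. I50 is the concentration giving a 50% decrease in dihydropteroic acid production versus the uninhibited control.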

[8] = biological target: T4, Dihydropteroate synthetase, putative (Plasmodium berghei str. ANKA) (UniProt A0A113T0T6); test: as §1
T4 sequence (whole entry): T1 sequence (A0A113T0T6 whole entry)

Candida albicans [9] = test: Inhibitory effect on Candida albicans YEM12 Strain; format: functional
Method in brief: (§2)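 MICs were determined by serial dilution in RPMI medium. MIC is the lowest concentration giving culture turbidity ≤20% of the control culture.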

Candida albicans [10] = test: Inhibitory effect on Candida albicans YEM13 BENup Strain; format: functional; method in brief: as §2
Nakaseomyces glabratus [11] = test: Inhibitory effect on Candida glabrata YEM75 WT Strain; format: functional
Method in brief: (§3)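 For C. glabrata strains, MICs were determined by serial dilution in RPMI medium and read after 48 h. MIC is the lowest concentration giving turbidity ≤20% of the control culture.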

Candida albicans [12] = test: Inhibitory effect on Candida albicans wild type YEM14 Strain; format: functional; method in brief: as §2
Candida albicans [13] = test: Inhibitory effect on Candida albicans wild type YEM30 Strain; format: functional; method in brief: as §2
Candida albicans [14] = test: Inhibitory effect on Candida albicans YEM15 CDR1CDR2up Strain; format: functional; method in brief: as §2
Candida albicans [15] = test: Inhibitory effect on Candida albicans YEM27 quad deletion Strain; format: functional; method in brief: as §2
Nakaseomyces glabratus [16] = test: Inhibitory effect on Candida glabrata YEM88 CgCDR1 CgCDR2up Strain; format: functional; method in brief: as §3
Nakaseomyces glabratus [17] = test: Inhibitory effect on Candida glabrata YEM216 pCDR1pCDR2pBEN YEM75 WT Strain; format: functional; method in brief: as §3

IC50 (Dihydrofolate reductase [5]): 0.49 µM | IC50 (Dihydrofolate reductase [6]): 2.82 µM
Compound: Nc1ncc(OCc2ccc(Br)c3ccccc23)c(N)n1

IC50 (Dihydrofolate reductase [5]): 53.5 µM | IC50 (Dihydrofolate reductase [6]): 29.4 µM
Compound: Nc1ncc(Cc2cccc3ccccc23)c(N)n1

IC50 (Dihydrofolate reductase [5]): 0.73 µM | IC50 (Dihydrofolate reductase [6]): 3.53 µM
Compound: Nc1ncc(OCc2ccccc2Cl)c(N)n1

IC50 (Dihydrofolate reductase [5]): 0.538 µM | IC50 (Dihydrofolate reductase [6]): 4.53 µM
Compound: COc1cc(COc2cnc(N)nc2N)ccc1OCCCNS(=O)(=O)c1ccc(C)cc1

IC50 (Dihydrofolate reductase [5]): 2.81 µM | IC50 (Dihydrofolate reductase [6]): 39.4 µM
Compound: Nc1ncc(OCc2ccc(OCc3ccccc3)cc2)c(N)n1

IC50 (Dihydrofolate reductase [5]): 3.37 µM | IC50 (Dihydrofolate reductase [6]): 39.9 µM
Compound: Nc1ncc(CCc2ccccc2)c(N)n1

IC50 (Dihydrofolate reductase [5]): 0.619 µM | IC50 (Dihydrofolate reductase [6]): 15.7 µM
Compound: Nc1ncc(OCc2ccc(OCCCN3C(=O)c4ccccc4C3=O)cc2)c(N)n1

MIC (Candida albicans [9]): > 64 µg/mL | MIC (Candida albicans [10]): > 64 µg/mL | IC50 (Dihydrofolate reductase [5]): 0.061 µM | MIC (Nakaseomyces glabratus [11]): > 64 µg/mL | MIC (Candida albicans [12]): > 64 µg/mL | IC50 (Dihydrofolate reductase [6]): 1.76 µM | MIC (Candida albicans [13]): > 64 µg/mL | MIC (Candida albicans [14]): > 64 µg/mL | MIC (Candida albicans [15]): > 64 µg/mL | MIC (Nakaseomyces glabratus [16]): > 64 µg/mL | MIC (Nakaseomyces glabratus [17]): > 64 µg/mL
Compound: COc1ccc(Cc2cnc(N)nc2N)cc1OCCCCN1C(=O)c2ccccc2C1=O

IC50 (Dihydrofolate reductase [5]): 4.77 µM | IC50 (Dihydrofolate reductase [6]): 61.2 µM
Compound: Nc1ncc(Cc2ccc3ccccc3c2)c(N)n1

IC50 (Dihydrofolate reductase [5]): 1.85 µM | IC50 (Dihydrofolate reductase [6]): 3.36 µM
Compound: Cc1nc(N)nc(N)c1Cc1ccccc1

IC50 (Dihydrofolate reductase [5]): 0.047 µM | IC50 (Dihydrofolate reductase [6]): 3.64 µM
Compound: Nc1ncc(Cc2ccc(OCCCCN3C(=O)c4ccccc4C3=O)cc2)c(N)n1

IC50 (Dihydrofolate reductase [5]): 90.5 µM | I50 (Dihydrofolate reductase [6]): 115.3 uM l-1
Compound: Nc1ncc(Cc2ccccc2)c(N)n1

MIC (Candida albicans [9]): > 64 µg/mL | MIC (Candida albicans [10]): > 64 µg/mL | IC50 (Dihydrofolate reductase [5]): 0.031 µM | MIC (Nakaseomyces glabratus [11]): > 64 µg/mL | MIC (Candida albicans [12]): > 64 µg/mL | IC50 (Dihydrofolate reductase [6]): 1.81 µM | MIC (Candida albicans [13]): > 64 µg/mL | MIC (Candida albicans [14]): > 64 µg/mL | MIC (Candida albicans [15]): > 64 µg/mL | MIC (Nakaseomyces glabratus [16]): > 64 µg/mL | MIC (Nakaseomyces glabratus [17]): > 64 µg/mL
Compound: COc1cc(Cc2cnc(N)nc2N)ccc1OCCCCN1C(=O)c2ccccc2C1=O

IC50 (Dihydrofolate reductase [5]): 52.3 µM | I50 (Dihydrofolate reductase [6]): 146.2 uM l-1
Compound: COc1ccc(CNc2cnc(N)nc2N)cc1

IC50 (Dihydrofolate reductase [5]): 16.1 µM | IC50 (Dihydrofolate reductase [6]): 71.3 µM
Compound: Nc1ncc(NCc2ccc3ccccc3c2)c(N)n1

IC50 (Dihydrofolate reductase [5]): 0.581 µM | IC50 (Dihydrofolate reductase [6]): 1.72 µM
Compound: Cc1ccc(S(=O)(=O)NCCCCOc2ccc(Cc3cnc(N)nc3N)cc2)cc1

Further lines, the compound ahead of its results:

Compound: CC(=O)Nc1ccc(S(=O)(=O)c2ccc(N)cc2)cc1 [MONO-N-ACETYL DAPSONE]
IC50 [1]: 33.3 µM | IC50 [2]: 4.05 µM | IC50 [3]: 7.01 µM | IC50 [4]: 75.7 µM

Compound: Cc1nc(N)nc(N)c1OCc1ccc(Cl)c(Cl)c1
IC50 (Dihydrofolate reductase [5]): 1.34 µM | IC50 (Dihydrofolate reductase [6]): 4.58 µM

Compound: Cc1ccc(S(=O)(=O)c2ccc(N)cc2)cc1
IC50 [1]: 48 µM | IC50 [2]: 5.92 µM | IC50 [7]: 10.1 µM | IC50 [3]: 8.08 µM | IC50 [4]: 89.9 µM

Compound: Nc1ccc(S(=O)(=O)c2ccc(O)cc2)cc1
I50 [8]: 32.2 µM | IC50 [2]: 1.61 µM | IC50 [7]: 2.4 µM | IC50 [3]: 1.5 µM | IC50 [4]: 34.9 µM

Compound: Nc1ccc(S(=O)(=O)c2ccc(NCC(=O)O)cc2)cc1 [ACEDIASULFONE]
IC50 [1]: 17.8 µM | IC50 [2]: 0.82 µM | IC50 [7]: 1.22 µM | IC50 [3]: 0.87 µM | IC50 [4]: 37.1 µM

Compound: Nc1ccc(S(=O)(=O)c2ccccc2)cc1
IC50 [1]: 104 µM | IC50 [2]: 12 µM | IC50 [7]: 13.3 µM | IC50 [3]: 12.1 µM | IC50 [4]: 116 µM

Compound: COc1ccc(CNc2cnc(N)nc2N)cc1OC
I50 (Dihydrofolate reductase [5]): 125.8 uM l-1 | I50 (Dihydrofolate reductase [6]): 197.3 uM l-1

Compound: Nc1ncc(NCc2ccc(Cl)c(Cl)c2)c(N)n1
IC50 (Dihydrofolate reductase [5]): 84.8 µM | I50 (Dihydrofolate reductase [6]): > 350 uM l-1

Compound: Nc1ncc(NCc2ccccc2Cl)c(N)n1
IC50 (Dihydrofolate reductase [5]): 6.63 µM | IC50 (Dihydrofolate reductase [6]): 71.5 µM

Compound: COc1cc(Cc2cnc(N)nc2N)cc(OC)c1OCCCNc1ccc(N(C)C)cc1
IC50 (Dihydrofolate reductase [5]): 0.97 µM

Compound: COc1ccc(CCc2cnc(N)nc2N)cc1OC
IC50 (Dihydrofolate reductase [5]): 35.4 µM | I50 (Dihydrofolate reductase [6]): 315.3 uM l-1

Compound: Nc1ccc(S(=O)(=O)c2ccc(N)cc2)cc1 [DAPSONE]
IC50 [1]: 12.4 µM | IC50 [2]: 1.18 µM | IC50 [7]: 1.78 µM | IC50 [3]: 1.2 µM | IC50 [4]: 34.4 µM
